Data on one compound can be found in publication PMC3747510 (Scientific Reports, 2013).

The test has as its target T1, S. pneumoniae LeuRS (SpLeuRS) (Streptococcus pneumoniae serotype 4, UniProt Q97SS0).
T1 sequence (Q97SS0 1-833): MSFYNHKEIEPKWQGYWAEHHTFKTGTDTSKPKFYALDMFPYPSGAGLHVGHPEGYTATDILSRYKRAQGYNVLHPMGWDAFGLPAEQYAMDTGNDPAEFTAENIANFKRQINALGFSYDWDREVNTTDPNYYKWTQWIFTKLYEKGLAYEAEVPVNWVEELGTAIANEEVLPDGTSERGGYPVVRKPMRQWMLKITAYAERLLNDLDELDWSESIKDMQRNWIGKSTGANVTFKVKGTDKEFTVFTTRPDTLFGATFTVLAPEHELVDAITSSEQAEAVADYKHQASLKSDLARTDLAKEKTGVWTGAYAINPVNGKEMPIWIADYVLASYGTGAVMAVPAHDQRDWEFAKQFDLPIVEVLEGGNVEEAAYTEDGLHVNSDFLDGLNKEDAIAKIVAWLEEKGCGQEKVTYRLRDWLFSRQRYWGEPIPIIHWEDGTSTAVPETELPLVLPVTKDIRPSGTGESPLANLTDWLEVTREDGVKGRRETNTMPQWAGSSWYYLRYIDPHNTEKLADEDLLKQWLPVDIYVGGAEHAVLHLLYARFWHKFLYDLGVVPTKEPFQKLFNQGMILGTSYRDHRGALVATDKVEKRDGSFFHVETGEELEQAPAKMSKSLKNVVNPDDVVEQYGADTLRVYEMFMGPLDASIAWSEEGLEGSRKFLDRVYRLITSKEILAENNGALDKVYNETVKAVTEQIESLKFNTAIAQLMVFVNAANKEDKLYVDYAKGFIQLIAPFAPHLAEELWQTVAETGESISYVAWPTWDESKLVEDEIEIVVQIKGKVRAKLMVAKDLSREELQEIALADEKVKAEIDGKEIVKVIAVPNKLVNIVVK
The experiment in a line: Aminoacylation inhibition. It counts as biochemical. The method in brief:
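Aminoacylation at 37°C with [3H]leucine, started with 4 mM ATP, in Tris-HCl pH 7.5 buffer. Each LeuRS was used at equal activity, i.e. forming 10 pmol Leu-tRNALeu in 5 min. At least six test-compound concentrations were tested. IC50 was taken from a fitted dose-response curve, as the mean of at least two independent experiments.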

The IC50 is the point on the concentration scale where inhibition reaches its midpoint. Low values mean greater potency, high ones weaker potency.

Structures are written as SMILES.

Regarding `OB1OCc2ccc(C(O)c3ccccc3)cc21` (stereo not shown) [ZCL039, [6-(1-phenyl-1-hydroxylmethyl)]-1,3-dihydro-1-hydroxy-2,1-benzoxaborole], the IC50 stood at 1.72 ± 0.05 µM.
